{"source": "paper PMC4377729", "about": "(Theranostics, 2015)", "key": {"[1]": {"type": "in vivo", "details": "10 nmol (0.4 mg/kg) intravenously, mice, 4 h post-injection", "procedure,_shortened": "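Nude mice (about 25 g) were anesthetized with ip ketamine/xylazine, given 10 nmol (0.4 mg/kg) conjugate iv in saline, and imaged 4 h later. Excitation was 745-779 nm light at 14 mW cm-2, with 800-848 nm emission and fixed exposure. SBR is tissue signal over neighbouring muscle or skin. For biodistribution, mice were killed at 30-240 min and organs resected and imaged; n ≥ 3 per time point.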"}, "[2]": {"details": "in DMSO; cited from earlier work"}, "[3]": {"details": "previously reported; cited from earlier work"}}}
{"smiles": "CC1(C)C(/C=C/C2=C(Oc3ccc(S(=O)(=O)O)cc3)C(=C/C=C3/N(CCCCS(=O)(=O)O)c4ccc(S(=O)(=O)[O-])cc4C3(C)C)/CCC2)=[N+](CCCCCC(=O)O)c2ccc(S(=O)(=O)O)cc21", "note": "[CW800]", "values": [{"measurement": "location of NIR fluorescence signal / tissue uptake (in words)", "setting": "[1]", "value": "elevated nonspecific background signals in the liver and skin"}]}
{"smiles": "CC1(C)C(/C=C/C=C/C=C/C=C2\\N(CCCCS(=O)(=O)[O-])c3ccc4ccccc4c3C2(C)C)=[N+](CCCCS(=O)(=O)[O-])c2ccc3ccccc3c21.[Na+]", "note": "[ICG]", "values": [{"measurement": "QY of calibration standard", "setting": "[2]", "value": 13, "unit": "%"}]}
{"smiles": "CC1(C)C(/C=C/C2=C(Oc3ccc(CCC(=O)NCCC(O)(P(=O)([O-])O)P(=O)(O)O)cc3)C(=C\\C=C3/N(CCCCS(=O)(=O)O)c4ccc(S(=O)(=O)O)cc4C3(C)C)/CCC2)=[N+](CCCCS(=O)(=O)O)c2ccc(S(=O)(=O)O)cc21", "note": "(stereo not drawn) [Pam78]", "values": [{"measurement": "binding to hydroxyapatite (HA) in vitro and in vivo (in words)", "setting": "[3]", "value": "rapid and specific binding to hydroxyapatite (HA) in vitro and in vivo"}]}
